Laboratory results reported in ChEMBL document CHEMBL2385070, “Selective inhibition of bacterial and human topoisomerases by N-arylacyl O-sulfonated aminoglycoside derivatives” (ACS Med Chem Lett, 2013).
Active and inactive are the calls of the source. No cut-off for these calls is given here.

What was measured:
[1] = target: T1, DNA topoisomerase 1 (Homo sapiens) (UniProt P11387); assay: Inhibition of human DNA topoisomerase 1 at 200 uM relative to control
T1 sequence (whole entry): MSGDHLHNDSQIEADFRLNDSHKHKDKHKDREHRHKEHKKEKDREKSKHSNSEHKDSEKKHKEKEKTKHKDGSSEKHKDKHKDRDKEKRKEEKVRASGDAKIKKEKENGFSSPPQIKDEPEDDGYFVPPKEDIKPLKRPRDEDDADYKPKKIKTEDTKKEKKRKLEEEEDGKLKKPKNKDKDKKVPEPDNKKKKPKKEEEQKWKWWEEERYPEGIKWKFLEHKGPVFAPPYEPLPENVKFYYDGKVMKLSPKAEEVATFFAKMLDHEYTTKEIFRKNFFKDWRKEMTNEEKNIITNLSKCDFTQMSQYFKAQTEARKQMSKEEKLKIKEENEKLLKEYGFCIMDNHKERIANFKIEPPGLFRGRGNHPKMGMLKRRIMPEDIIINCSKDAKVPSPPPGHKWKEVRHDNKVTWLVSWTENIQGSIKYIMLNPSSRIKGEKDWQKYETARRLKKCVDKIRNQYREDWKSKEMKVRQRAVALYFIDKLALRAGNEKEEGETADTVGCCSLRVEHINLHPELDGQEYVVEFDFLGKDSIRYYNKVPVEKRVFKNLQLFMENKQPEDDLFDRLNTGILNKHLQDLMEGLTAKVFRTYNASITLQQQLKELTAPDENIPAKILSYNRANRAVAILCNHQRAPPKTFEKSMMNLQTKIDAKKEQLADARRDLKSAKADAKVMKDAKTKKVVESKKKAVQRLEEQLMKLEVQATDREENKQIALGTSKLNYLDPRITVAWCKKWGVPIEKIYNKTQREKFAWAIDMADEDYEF

[2] = target: DNA topoisomerase 2-alpha (Homo sapiens) (UniProt P11388); assay: Inhibition of human DNA topoisomerase 2 at 200 uM relative to control
DNA topoisomerase 2-alpha (Homo sapiens), sequence (P11388 whole entry): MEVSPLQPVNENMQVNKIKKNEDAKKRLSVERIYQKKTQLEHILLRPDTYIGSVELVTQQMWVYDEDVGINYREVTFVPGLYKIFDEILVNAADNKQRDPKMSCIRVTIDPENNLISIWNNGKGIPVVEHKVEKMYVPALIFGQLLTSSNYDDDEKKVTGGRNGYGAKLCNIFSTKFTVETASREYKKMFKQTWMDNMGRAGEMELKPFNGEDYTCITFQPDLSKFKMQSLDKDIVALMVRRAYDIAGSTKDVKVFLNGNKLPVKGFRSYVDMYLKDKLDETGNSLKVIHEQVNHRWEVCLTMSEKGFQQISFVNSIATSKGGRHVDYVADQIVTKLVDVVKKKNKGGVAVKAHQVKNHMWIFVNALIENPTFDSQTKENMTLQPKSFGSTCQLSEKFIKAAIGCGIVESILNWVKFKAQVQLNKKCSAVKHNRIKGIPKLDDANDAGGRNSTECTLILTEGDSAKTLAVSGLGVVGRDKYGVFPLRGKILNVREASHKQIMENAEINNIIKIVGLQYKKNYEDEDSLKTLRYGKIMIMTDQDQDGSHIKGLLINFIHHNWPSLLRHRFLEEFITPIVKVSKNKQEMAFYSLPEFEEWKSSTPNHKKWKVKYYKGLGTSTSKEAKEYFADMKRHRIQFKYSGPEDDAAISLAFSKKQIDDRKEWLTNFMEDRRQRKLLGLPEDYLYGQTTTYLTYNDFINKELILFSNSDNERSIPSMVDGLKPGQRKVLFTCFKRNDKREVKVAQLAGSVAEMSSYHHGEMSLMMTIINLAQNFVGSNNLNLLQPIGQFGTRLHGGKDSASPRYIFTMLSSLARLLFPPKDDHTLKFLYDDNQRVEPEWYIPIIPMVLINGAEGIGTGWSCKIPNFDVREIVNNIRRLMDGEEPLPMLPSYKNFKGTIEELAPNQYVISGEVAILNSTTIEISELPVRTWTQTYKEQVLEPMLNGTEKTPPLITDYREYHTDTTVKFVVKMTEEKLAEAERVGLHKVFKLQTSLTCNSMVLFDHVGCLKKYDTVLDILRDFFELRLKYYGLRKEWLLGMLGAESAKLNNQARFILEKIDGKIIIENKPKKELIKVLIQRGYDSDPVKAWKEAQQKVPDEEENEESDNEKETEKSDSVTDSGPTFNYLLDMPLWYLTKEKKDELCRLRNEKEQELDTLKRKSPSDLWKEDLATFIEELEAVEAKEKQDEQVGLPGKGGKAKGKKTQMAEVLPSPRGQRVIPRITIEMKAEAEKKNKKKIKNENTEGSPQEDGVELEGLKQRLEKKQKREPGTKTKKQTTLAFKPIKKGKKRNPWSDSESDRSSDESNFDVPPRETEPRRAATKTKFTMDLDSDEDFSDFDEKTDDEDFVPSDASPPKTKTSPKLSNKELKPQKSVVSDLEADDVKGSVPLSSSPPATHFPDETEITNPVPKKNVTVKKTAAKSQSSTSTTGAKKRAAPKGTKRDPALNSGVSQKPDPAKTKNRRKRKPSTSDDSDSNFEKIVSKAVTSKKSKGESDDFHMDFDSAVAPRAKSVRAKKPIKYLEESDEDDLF

[3] = test system: Escherichia coli; assay: Inhibition of Escherichia coli DNA topoisomerase 4 at 200 uM relative to control
[4] = test system: Escherichia coli; assay: Inhibition of Escherichia coli DNA gyrase catalytic activity at 200 uM relative to control
How it was run: (§1)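 E. coli gyrase was incubated with relaxed DNA, either without compound or with compound at 200 μM; titrations also used 20, 50 and 100 μM. Gel lanes included a no-enzyme control and an enzyme-without-compound control, and supercoiling was scored from the lane pattern. In the summary table, + denotes greater than 95% inhibition.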

[5] = test system: Escherichia coli; assay: Inhibition of Escherichia coli DNA topoisomerase 4 assessed as blockade of ciprofloxacin-induced pBR322 DNA cleavage at 200 uM after 10 mins by agarose gel electrophoresis
How it was run: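 E. coli Topo IV was incubated with plasmid DNA and ciprofloxacin with or without compound. Ciprofloxacin traps the enzyme–DNA ternary complex, and nicked and linear DNA products were scored on the gel against the supercoiled substrate.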

[6] = test system: Escherichia coli; assay: Inhibition of Escherichia coli DNA topoisomerase 4-mediated decatenation of kinetoplast DNA at 200 uM after 15 mins by agarose gel electrophoresis
[7] = test system: Escherichia coli; assay: Inhibition of Escherichia coli DNA topoisomerase 4-mediated relaxation of negatively supercoiled pBR322 DNA at 200 uM after 15 mins by agarose gel electrophoresis
[8] = test system: Escherichia coli; assay: Inhibition of Escherichia coli DNA gyrase-mediated supercoiling of relaxed I-DNA after 15 mins by agarose gel electrophoresis; how it was run: as §1

inhibition [1] | inhibition [2] | inhibition [3] | inhibition [4] | inhibition [5] | inhibition [6] | inhibition [7] | inhibition [8] | SMILES
inactive | inactive | inactive | inactive |  |  |  |  | CN(C(=O)OCc1ccccc1)[C@@H]1[C@@H](O[C@H]2O[C@H](CO)[C@@H](NC(=O)OCc3ccccc3)[C@H](O)[C@H]2O)O[C@H]2C[C@@H](NC(=O)OCc3ccccc3)[C@@H](O[C@H]3[C@H](O)[C@@H](O)[C@H](NC(=O)OCc4ccccc4)C[C@@H]3NC(=O)OCc3ccccc3)O[C@@H]2[C@@H]1O
inactive | inactive | inactive | inactive |  |  |  |  | O=C(NC[C@H]1O[C@H](O[C@H]2[C@H](O)[C@@H](O[C@H]3O[C@H](CO)[C@@H](O)[C@H](NC(=O)OCc4ccccc4)[C@H]3O)[C@H](NC(=O)OCc3ccccc3)C[C@@H]2NC(=O)OCc2ccccc2)[C@H](O)[C@@H](O)[C@@H]1O)OCc1ccccc1
inactive | inactive | inactive | inactive |  |  |  |  | CC(=O)NC[C@@H]1O[C@H](O[C@H]2[C@@H](O)[C@H](O[C@@H]3[C@@H](O)[C@H](NC(C)=O)C[C@H](NC(C)=O)[C@H]3O[C@H]3O[C@H](CNC(C)=O)[C@@H](O)[C@H](O)[C@H]3NC(C)=O)O[C@@H]2CO)[C@H](NC(C)=O)[C@@H](O)[C@@H]1O
inactive | inactive | inactive | inactive |  |  |  |  | O=C(NC[C@H]1O[C@H](O[C@H]2[C@H](O)[C@@H](O[C@H]3O[C@H](CO)[C@@H](O)[C@H](NC(=O)c4ccccc4)[C@H]3O)[C@H](NC(=O)c3ccccc3)C[C@@H]2NC(=O)c2ccccc2)[C@H](O)[C@@H](O)[C@@H]1O)c1ccccc1
inactive | inactive | inactive | inactive |  |  |  |  | O=C(NC[C@@H]1O[C@H](O[C@H]2[C@@H](O)[C@H](O[C@@H]3[C@@H](O)[C@H](NC(=O)OCc4ccccc4)C[C@H](NC(=O)OCc4ccccc4)[C@H]3O[C@H]3O[C@H](CNC(=O)OCc4ccccc4)[C@@H](O)[C@H](O)[C@H]3NC(=O)OCc3ccccc3)O[C@@H]2CO)[C@H](NC(=O)OCc2ccccc2)[C@@H](O)[C@@H]1O)OCc1ccccc1
 |  |  |  | Active |  |  |  | CN(C(=O)c1ccccc1)[C@@H]1[C@@H](O[C@H]2O[C@H](CO)[C@@H](NC(=O)c3ccccc3)[C@H](O)[C@H]2O)O[C@H]2C[C@@H](NC(=O)c3ccccc3)[C@@H](O[C@H]3[C@H](O)[C@@H](O)[C@H](NC(=O)c4ccccc4)C[C@@H]3NC(=O)c3ccccc3)O[C@@H]2[C@@H]1O
 |  |  |  | Active | Active | Active | Dose-dependent effect | O=C(NC[C@@H]1O[C@H](O[C@H]2[C@@H](OS(=O)(=O)O)[C@H](O[C@@H]3[C@@H](OS(=O)(=O)O)[C@H](NC(=O)OCc4ccccc4)C[C@H](NC(=O)OCc4ccccc4)[C@H]3O[C@H]3O[C@H](CNC(=O)OCc4ccccc4)[C@@H](OS(=O)(=O)O)[C@H](OS(=O)(=O)O)[C@H]3NC(=O)OCc3ccccc3)O[C@@H]2COS(=O)(=O)O)[C@H](NC(=O)OCc2ccccc2)[C@@H](OS(=O)(=O)O)[C@@H]1OS(=O)(=O)O)OCc1ccccc1
inactive | inactive | inactive | inactive |  |  |  |  | O=C(Cc1ccccc1)NC[C@@H]1O[C@H](O[C@H]2[C@@H](O)[C@H](O[C@@H]3[C@@H](O)[C@H](NC(=O)Cc4ccccc4)C[C@H](NC(=O)Cc4ccccc4)[C@H]3O[C@H]3O[C@H](CNC(=O)Cc4ccccc4)[C@@H](O)[C@H](O)[C@H]3NC(=O)Cc3ccccc3)O[C@@H]2CO)[C@H](NC(=O)Cc2ccccc2)[C@@H](O)[C@@H]1O
inactive | inactive | inactive | inactive |  |  |  |  | O=C(Cc1ccccc1)NC[C@H]1O[C@H](O[C@H]2[C@H](O)[C@@H](O[C@H]3O[C@H](CO)[C@@H](O)[C@H](NC(=O)Cc4ccccc4)[C@H]3O)[C@H](NC(=O)Cc3ccccc3)C[C@@H]2NC(=O)Cc2ccccc2)[C@H](O)[C@@H](O)[C@@H]1O
